Experimental data as given in ChEMBL document CHEMBL4043068, “(±)-Uncarilins A and B, Dimeric Isoechinulin-Type Alkaloids from Uncaria rhynchophylla” (J Nat Prod, 2017).
Calls of active or inactive are those of the source. The calls are words filed in the database; no cut-off is given here.

What was measured:
Type in all cases: functional, cell-based
[1] = target: T1, Melatonin receptor type 1B (Homo sapiens) (UniProt P49286); assay: Agonist activity at human MT2 receptor expressed in HEK293 cells incubated for 1 hr by Fluo-8 dye based calcium assay
T1 sequence (whole entry): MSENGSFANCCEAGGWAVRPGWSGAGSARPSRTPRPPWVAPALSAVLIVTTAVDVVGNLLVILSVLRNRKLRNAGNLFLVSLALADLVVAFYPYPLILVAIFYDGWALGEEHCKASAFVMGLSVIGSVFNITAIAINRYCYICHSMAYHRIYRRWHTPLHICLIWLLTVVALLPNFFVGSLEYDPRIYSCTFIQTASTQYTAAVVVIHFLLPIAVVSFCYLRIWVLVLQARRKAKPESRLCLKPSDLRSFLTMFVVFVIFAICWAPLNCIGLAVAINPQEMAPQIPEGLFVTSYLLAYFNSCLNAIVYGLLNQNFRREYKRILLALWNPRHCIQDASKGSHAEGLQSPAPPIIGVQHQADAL
How it was run: (§1)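 HEK293 cells stably expressing the human receptor, kept in DMEM with 10% FBS, seeded at 4 × 10^4 cells/well on Matrigel-coated plates and incubated overnight (5% CO2, 37 °C). Fluo-8 wash-free calcium dye loaded for 1 h at 37 °C. Samples in Hank's balanced salt solution, tested at 0.25 mM. Calcium fluorescence read on a FlexStation3 plate reader.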

[2] = target: Melatonin receptor type 1A (Homo sapiens) (UniProt P48039); assay: Agonist activity at human MT1 receptor expressed in HEK293 cells incubated for 1 hr by Fluo-8 dye based calcium assay; how it was run: as §1
Chain of Melatonin receptor type 1A (Homo sapiens) (P48039 whole entry): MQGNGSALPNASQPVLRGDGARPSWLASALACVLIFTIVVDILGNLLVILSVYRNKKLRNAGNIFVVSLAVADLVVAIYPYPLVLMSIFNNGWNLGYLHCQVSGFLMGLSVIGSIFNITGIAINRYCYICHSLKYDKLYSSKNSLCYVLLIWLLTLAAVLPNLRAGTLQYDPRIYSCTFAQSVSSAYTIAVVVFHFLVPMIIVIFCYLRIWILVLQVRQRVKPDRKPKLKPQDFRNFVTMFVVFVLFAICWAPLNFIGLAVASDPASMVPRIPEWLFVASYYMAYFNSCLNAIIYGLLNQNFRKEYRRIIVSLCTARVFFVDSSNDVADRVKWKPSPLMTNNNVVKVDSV

[3] = target: T2, 5-hydroxytryptamine receptor 1A (Homo sapiens) (UniProt P08908); assay: Agonist activity at human 5HT1A receptor expressed in HEK293 cells incubated for 1 hr by Fluo-8 dye based calcium assay; how it was run: as §1
T2 sequence (whole entry): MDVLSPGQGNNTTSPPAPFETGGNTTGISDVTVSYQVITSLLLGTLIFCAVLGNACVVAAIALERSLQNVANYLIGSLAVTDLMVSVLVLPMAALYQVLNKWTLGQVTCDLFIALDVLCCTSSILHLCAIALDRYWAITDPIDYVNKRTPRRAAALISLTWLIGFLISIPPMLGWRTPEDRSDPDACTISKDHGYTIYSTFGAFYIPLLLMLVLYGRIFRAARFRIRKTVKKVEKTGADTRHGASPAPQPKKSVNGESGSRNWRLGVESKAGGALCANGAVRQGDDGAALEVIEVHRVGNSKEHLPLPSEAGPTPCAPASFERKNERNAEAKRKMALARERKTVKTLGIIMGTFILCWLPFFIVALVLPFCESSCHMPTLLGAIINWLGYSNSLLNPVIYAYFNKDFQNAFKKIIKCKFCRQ

[4] = target: T3, 5-hydroxytryptamine receptor 2C (Homo sapiens) (UniProt P28335); assay: Agonist activity at human 5HT2C receptor expressed in HEK293 cells incubated for 1 hr by Fluo-8 dye based calcium assay; how it was run: as §1
T3 sequence (whole entry): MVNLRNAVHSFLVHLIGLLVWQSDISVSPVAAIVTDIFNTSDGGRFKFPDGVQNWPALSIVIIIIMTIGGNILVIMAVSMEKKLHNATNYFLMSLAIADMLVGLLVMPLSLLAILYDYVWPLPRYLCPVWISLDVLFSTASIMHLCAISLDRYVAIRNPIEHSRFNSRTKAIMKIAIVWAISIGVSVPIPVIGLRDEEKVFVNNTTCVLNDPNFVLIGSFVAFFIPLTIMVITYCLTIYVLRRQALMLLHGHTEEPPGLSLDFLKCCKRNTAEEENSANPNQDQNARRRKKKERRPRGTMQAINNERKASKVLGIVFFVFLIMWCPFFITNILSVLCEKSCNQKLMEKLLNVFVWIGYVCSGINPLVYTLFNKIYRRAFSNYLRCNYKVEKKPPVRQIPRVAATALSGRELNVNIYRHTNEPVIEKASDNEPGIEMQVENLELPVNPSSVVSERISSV

Row | Structure (SMILES) | Activity [1] | Activity [2] | Activity [3] | Activity [4]
1 | C=CC(C)(C)c1[nH]c2ccccc2c1[C@H]1[C@H](c2c(C(C)(C)C=C)[nH]c3ccccc23)[C@]2(NC(=O)[C@H](C)NC2=O)[C@@]12NC(=O)[C@H](C)NC2=O | Active | Active | inactive | inactive
2 | C=CC(C)(C)c1[nH]c2ccccc2c1[C@@H]1[C@@H](c2c(C(C)(C)C=C)[nH]c3ccccc23)[C@@]2(NC(=O)[C@H](C)NC2=O)[C@]12NC(=O)[C@H](C)NC2=O | Active | Active | inactive | inactive
3 | C=CC(C)(C)c1[nH]c2ccccc2c1[C@H]1[C@H](c2c(C(C)(C)C=C)[nH]c3ccccc23)[C@]2(NC(=O)[C@@H](C)NC2=O)[C@@]12NC(=O)[C@@H](C)NC2=O | 52.4% | 11.3% | inactive | inactive
4 | C=CC(C)(C)c1[nH]c2ccccc2c1[C@@H]1[C@@H](c2c(C(C)(C)C=C)[nH]c3ccccc23)[C@@]2(NC(=O)[C@@H](C)NC2=O)[C@]12NC(=O)[C@@H](C)NC2=O | Active | Active | inactive | inactive
